Twelve molecules from ChEMBL document CHEMBL5104156, “Development of subtype-selective covalent ligands for the adenosine A2B receptor by tuning the reactive group” (RSC Med Chem, 2022) can be followed below.

Common to all, as to format: cell membranes
Assay [1] addresses T1, Adenosine receptor A3 (Homo sapiens) (UniProt P0DMS8).
T1 sequence (whole entry): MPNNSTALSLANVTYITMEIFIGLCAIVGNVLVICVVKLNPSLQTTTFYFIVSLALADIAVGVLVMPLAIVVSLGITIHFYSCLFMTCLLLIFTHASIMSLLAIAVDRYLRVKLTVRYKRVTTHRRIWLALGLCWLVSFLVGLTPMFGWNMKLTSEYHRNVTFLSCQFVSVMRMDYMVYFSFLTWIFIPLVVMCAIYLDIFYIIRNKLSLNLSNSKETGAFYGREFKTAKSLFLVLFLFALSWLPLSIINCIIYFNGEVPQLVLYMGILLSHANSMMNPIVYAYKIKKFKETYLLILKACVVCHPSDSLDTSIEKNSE
As to the kind of experiment: Displacement of [3H]PSB-11 from human adenosine A3 receptor expressed in CHO cell membrane at 1 uM preincubated for 4 hrs followed by [3H]PSB-11 addition and measured after 0.5 hrs by radioligand displacement assay. The settings on record: time 4.5 hrs.

In assay [2] the target is Adenosine receptor A2a (Homo sapiens) (UniProt P29274). As to the kind of experiment: Displacement of [3H]ZM241385 from human adenosine A2A receptor expressed in HEK293 cell membrane at 1 uM and measured after 0.5 hrs by radioligand displacement assay. For orientation: Loss of bound radioactivity is the signal in a displacement assay; it reports binding, not function.
For assay [3], the target named is T2, Adenosine receptor A2b (Homo sapiens, UniProt P29275).
T2 sequence (P29275 whole entry): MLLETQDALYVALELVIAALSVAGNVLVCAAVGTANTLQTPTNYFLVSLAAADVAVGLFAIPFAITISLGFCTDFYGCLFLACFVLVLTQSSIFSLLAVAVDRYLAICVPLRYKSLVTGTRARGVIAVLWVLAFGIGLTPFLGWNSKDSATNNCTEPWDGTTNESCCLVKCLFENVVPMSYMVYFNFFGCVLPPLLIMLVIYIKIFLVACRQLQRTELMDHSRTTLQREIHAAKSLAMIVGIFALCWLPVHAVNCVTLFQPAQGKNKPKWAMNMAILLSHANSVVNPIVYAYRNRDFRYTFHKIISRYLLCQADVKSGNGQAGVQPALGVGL
As to the kind of experiment: Displacement of [3H]PSB-603 from human adenosine A2B receptor expressed in CHO cell membrane and measured after 0.5 hrs by radioligand displacement assay.

Assay [4] has as its target T3, Adenosine receptor A1 (Homo sapiens) (UniProt P30542).
T3 sequence (whole entry): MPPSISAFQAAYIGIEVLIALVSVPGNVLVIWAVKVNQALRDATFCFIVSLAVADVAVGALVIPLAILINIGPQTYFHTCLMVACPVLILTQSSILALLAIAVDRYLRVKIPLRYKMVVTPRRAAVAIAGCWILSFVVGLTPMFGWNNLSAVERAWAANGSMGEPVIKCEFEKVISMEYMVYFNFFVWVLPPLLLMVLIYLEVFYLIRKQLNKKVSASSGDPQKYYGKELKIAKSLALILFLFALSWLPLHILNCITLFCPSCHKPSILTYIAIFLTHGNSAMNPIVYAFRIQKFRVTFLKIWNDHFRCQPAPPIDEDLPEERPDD
Briefly: Displacement of [3H]DPCPX from human adenosine A1 receptor expressed in CHO cell membrane at 1 uM and measured after 0.5 hrs by radioligand displacement assay.

In assay [5] the target is T4, Adenosine receptor A2b (Homo sapiens) (UniProt P29275).
T4 sequence (whole entry): T2 sequence (P29275 whole entry)
Briefly: Ratio of Ki for displacement of [3H]PSB-603 from human adenosine A2B receptor expressed in CHO cell membrane to Ki for displacement of [3H]PSB-603 from human adenosine A2B receptor expressed in CHO cell membrane preincubated for 4hrs. In outline:
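CHO-spap-hA2BAR membranes (30 µg protein) in 50 mM Tris-HCl pH 7.4 with 0.1% CHAPS. Nonspecific binding was set with 10 µM ZM241385. Filtration was followed by scintillation counting.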

Assay [6] has as its target Adenosine receptor A2a (Homo sapiens) (UniProt P29274). Briefly: Displacement of [3H]ZM241385 from human adenosine A2A receptor expressed in HEK293 cell membrane at 1 uM preincubated for 4 hrs followed by [3H]ZM241385 addition and measured after 0.5 hrs by radioligand displacement assay. Conditions: time 4.5 hrs.
Assay [7] deals with T1, Adenosine receptor A3 (Homo sapiens). As to the kind of experiment: Displacement of [3H]PSB-11 from human adenosine A3 receptor expressed in CHO cell membrane at 1 uM and measured after 0.5 hrs by radioligand displacement assay.
The target in assay [8] is T2, Adenosine receptor A2b. As to the kind of experiment: Displacement of [3H]PSB-603 from human adenosine A2B receptor expressed in CHO cell membrane preincubated for 4 hrs followed by [3H]PSB-603 addition and measured after 0.5 hrs by radioligand displacement assay.
Assay [9] addresses T3, Adenosine receptor A1 (Homo sapiens). Briefly: Displacement of [3H]DPCPX from human adenosine A1 receptor expressed in CHO cell membrane at 1 uM preincubated for 4 hrs followed by [3H]DPCPX addition and measured after 0.5 hrs by radioligand displacement assay. The settings on record: time 4.5 hrs.
Assay [10] concerns the target T4, Adenosine receptor A2b (Homo sapiens). As to the kind of experiment: Displacement of [3H]PSB-603 from human adenosine A2B receptor expressed in CHO cell membrane assessed as covalent adduct formation at 1 uM preincubated followed by 4 times washing treatment and then with [3H]PSB-603 exposure by radioligand displacement assay. In outline:
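CHO-spap-hA2BAR membranes (80 µg protein) were shaken 2 h at 25 °C with ligand, added as a 1 µM solution, in 0.1% CHAPS/50 mM Tris-HCl pH 7.4. The washed set was pelleted, resuspended and shaken 10 min at 25 °C, repeated three times; an unwashed set was kept for comparison. Both sets then had [3H]PSB-603 (1.5 nM solution) added for 2 h at 25 °C, with nonspecific binding set by 10 µM ZM241385. Filtration, then scintillation counting.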

SMILES strings stand for the structures. pKi: −log10 of the molar value. Active and inactive are the calls of the source. No cut-off for these calls is given here.

Adenosine receptor A2a (Homo sapiens), sequence (P29274 whole entry): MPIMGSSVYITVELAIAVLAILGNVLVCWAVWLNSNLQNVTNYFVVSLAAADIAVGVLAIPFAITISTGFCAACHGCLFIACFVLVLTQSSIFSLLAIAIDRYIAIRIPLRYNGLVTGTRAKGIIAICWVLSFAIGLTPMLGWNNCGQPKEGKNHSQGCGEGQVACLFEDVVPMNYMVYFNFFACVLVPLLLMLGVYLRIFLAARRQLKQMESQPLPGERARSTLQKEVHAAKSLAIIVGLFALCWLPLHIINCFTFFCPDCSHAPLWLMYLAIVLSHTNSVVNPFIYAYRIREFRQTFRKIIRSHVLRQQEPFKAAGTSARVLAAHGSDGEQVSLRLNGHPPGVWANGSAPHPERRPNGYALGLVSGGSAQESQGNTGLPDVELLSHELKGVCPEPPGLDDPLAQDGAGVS

Regarding `CCCn1c(=O)c2[nH]c(-c3cccc(N=C=S)c3)nc2n(CCC)c1=O`, the Activity in assay [1] turned out to be 100%; in [2] it was 47%; in assay [4], 73%; in assay [6], 34%; in assay [7], 89%; in [9], 96%. Also, the results for the pKi in [3] and in assay [8] were 6.21 and 7.31, respectively. For the same molecule, the Ratio Ki in [5] was 19.3.

As to `CCCn1c(=O)c2[nH]c(-c3cccc(S(=O)(=O)F)c3)nc2n(CCC)c1=O`, the Activity was 43% in assay [1]; 19% in assay [2]; 52% in assay [4]; 23% in assay [6]; 30% in assay [7]; 61% in [9]. For the same molecule, the pKi in assay [3] was 6.02; in [8], 6.80. For the same molecule, in [5], the Ratio Ki amounted to 7.1.

As for `CCCn1c(=O)[nH]c2nc(-c3cccc(OS(=O)(=O)F)c3)[nH]c2c1=O`, the Activity in assay [1] amounted to 5%; in [2], 2%; in assay [4], 6%; in assay [6] it was 0%; in assay [7], 14%; in assay [9], 1%. Further, the pKi in assay [3] is 6.85; in [8], 7.15. The Ratio Ki in assay [5] stood at 1.6.

Take `CCCn1c(=O)[nH]c2nc(-c3ccc(N=C=S)cc3)[nH]c2c1=O`: the Activity in assay [1] stood at 66%; in assay [2], 25%; in assay [4] it was 51%; in assay [6], 27%; in [7] it was 15%; in [9], 97%. For the same molecule, the pKi in [3] is 8.67; in assay [8] it was 9.18. Besides, the Ratio Ki in assay [5] is 3.4.

As to `CCCn1c(=O)[nH]c2nc(-c3ccc(S(=O)(=O)F)cc3)[nH]c2c1=O`, the Activity in assay [1] stood at 9%; in [2], 52%; in assay [4], 29%; in assay [6], 43%; in [7] it was 7%; in [9], 41%. Moreover, the pKi in [3] is 8.10; in [8] it was 9.17. The outcome in assay [10] was Active. In addition, the Ratio Ki in [5] came to 12.1.

For the molecule `CCCn1c(=O)c2[nH]c(-c3ccc(S(=O)(=O)F)cc3)nc2n(CCC)c1=O`, the Activity in assay [1] worked out at 5%; in assay [2] it was 54%; in [4], 61%; in assay [6] it was 55%; in assay [7], 12%; in assay [9] it was 69%. Moreover, the pKi in assay [3] was 7.22; in [8], 8.62. In addition, the Ratio Ki in assay [5] was 27.3.

As for `CCCn1c(=O)c2[nH]c(-c3ccc(N=C=S)cc3)nc2n(CCC)c1=O`, the Activity in assay [1] was determined as 96%; in [2], 40%; in [4] it was 77%; in [6] it was 39%; in [7] it was 48%; in [9], 92%. Further, the pKi in assay [3] was 7.62; in assay [8], 8.49. For the same molecule, in assay [5], the Ratio Ki was found to be 7.7.

As for `CCCn1c(=O)c2[nH]c(-c3ccc(OS(=O)(=O)F)cc3)nc2n(CCC)c1=O`, the Activity amounted to 49% in assay [1]; 63% in [2]; 79% in assay [4]; 69% in [6]; 47% in assay [7]; 85% in assay [9]. Moreover, the pKi is 7.31 in assay [3] and 7.29 in [8]. Moreover, in assay [5], the Ratio Ki came to 1.

For `CCCn1c(=O)[nH]c2nc(-c3ccc(OS(=O)(=O)F)cc3)[nH]c2c1=O`, the Activity stood at 8% in assay [1]; 35% in [2]; 17% in assay [4]; 24% in [6]; 8% in assay [7]; 12% in assay [9]. Besides, the pKi in assay [3] is 7.93; in [8] it was 8.26. The outcome in assay [10] was Active. The Ratio Ki in assay [5] was determined as 2.2.

Turning to `CCCn1c(=O)[nH]c2nc(-c3cccc(N=C=S)c3)[nH]c2c1=O`, the Activity came to 95% in [1]; 0% in [2]; 7% in [4]; 6% in assay [6]; 58% in [7]; 16% in assay [9]. Also, the pKi in assay [3] is 6.96; in assay [8] it was 8.55. Further, in assay [5], the Ratio Ki came out at 74.3.

For `CCCn1c(=O)c2[nH]c(-c3cccc(OS(=O)(=O)F)c3)nc2n(CCC)c1=O`, the Activity amounted to 58% in [1]; 13% in assay [2]; 76% in assay [4]; 12% in assay [6]; 64% in assay [7]; 77% in assay [9]. The figures for the pKi in assay [3] and in [8] were 6.25 and 6.28, respectively. In addition, the Ratio Ki in assay [5] was found to be 1.2.

For `CCCn1c(=O)[nH]c2nc(-c3cccc(S(=O)(=O)F)c3)[nH]c2c1=O`, the Activity in assay [1] came out at 10%; in [2] it was 20%; in [4], 6%; in assay [6], 6%; in assay [7] it was 14%; in assay [9], 36%. In addition, the pKi is 6.88 in assay [3] and 7.88 in [8]. Besides, the Ratio Ki in [5] turned out to be 10.2.

One may read the pKi as the negative decadic logarithm of the Ki, by convention in mol/L.
